Data on one compound can be found in ChEMBL document CHEMBL1212766, “Dose escalation study of the safety, tolerability, and pharmacokinetics of nemonoxacin (TG-873870), a novel potent broad-spectrum nonfluorinated quinolone, in healthy volunteers” (Antimicrob Agents Chemother, 2010).

Values after ≈ are worked out from the molar mass of the structure shown.

For data set [1], the system named is Homo sapiens. The data set can be described thus: Toxicity in healthy human assessed as occurrence of oral hypoesthesia at 1000 […], po. The data set is classed as organism-based. Also on record: route oral. The note with it: in vivo.
Data set [2] has as its system Homo sapiens. The data set can be described thus: Toxicity in healthy human assessed as occurrence of nausea at 250 […], po. In kind it is organism-based. Also on record: route oral. Conditions: in vivo.
The test system of data set [3] is Streptococcus pneumoniae. The data set can be described thus: Ratio of fCmax to MIC90 for ciprofloxacin-resistant Streptococcus pneumoniae. The data set is classed as functional. The gist of the method: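 Fasted healthy adults got a single oral 500 mg dose with 240 ml water. Plasma was sampled predose to 96 h and assayed by LC-MS/MS (5–5,000 ng/ml). Cmax was read from individual profiles, and AUC0-∞ came from linear trapezoid plus extrapolation. Free fraction was measured by ultrafiltration (30,000 MWCO) of 0.5 and 6 h plasma. Free exposure was divided by the isolate MIC90.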

The test system of data set [4] is Homo sapiens. The data set is described as follows: Toxicity in healthy human assessed as occurrence of pustular rashes at 125 […], po. The data set is classed as organism-based. Also on record: route oral. Conditions: in vivo.
Data set [5] relates to Homo sapiens. The data set can be described thus: AUC (0 to infinity) in healthy human at 500 […], po administered as single dose. The note with it: in vivo. Also on record: time infinity, route oral. In kind it is ADME, organism-based, Plasma.
Data set [6] can be described thus: Terminal phase elimination half-life in healthy human at 1500 mg, po administered single dose. The note with it: in vivo.
The test system of data set [7] is Homo sapiens. The data set can be described thus: AUC (0 to infinity) in healthy human at 125 […], po administered as single dose. In kind it is ADME, organism-based, Plasma. Also on record: time infinity, route oral. The note with it: in vivo.
For data set [8], the system named is Staphylococcus aureus. The data set is described as follows: Antimicrobial activity against methicillin-resistant Staphylococcus aureus. In kind it is functional.
In data set [9] the test system is Homo sapiens. The data set can be described thus: Toxicity in healthy human assessed as occurrence of headache at 1000 […], po. Conditions: in vivo. Also on record: route oral. The data set is classed as organism-based.
Data set [10] in a line: Clearance in healthy human assessed as recovery of unchanged drug in urine at 1500 […], po administered as single dose. The note with it: read-out: Recovered in urine. Also on record: route oral. In kind it is ADME, organism-based. In short, it runs like this:
(§1)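 Healthy volunteers, six on drug per cohort, fasted 10 h and given one oral dose with 240 ml water, then fasted 4 h more. Urine was pooled over intervals from 0-2 to 72-96 h and stored at about −70°C. Drug was measured by solid-phase extraction and LC-MS/MS (LLOQ 200 ng/ml), giving the percent of dose recovered unchanged. Values are means (SD).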

Data set [11] is described as follows: Clearance in healthy human assessed as recovery of unchanged drug in urine at 1000 […], po administered as single dose. In kind it is ADME, organism-based. Also on record: route oral. Conditions: read-out: Recovered in urine. The gist of the method: as §1

What is called AUC is concentration integrated over time. By half-life is commonly meant how long it takes for the measured level to halve. Low values mean fast loss, high ones slow loss. What is called MIC90 is an inhibitory concentration at the 90% level, which refers to growth in some studies and to a panel of isolates in others. In the case of `COc1c(N2C[C@@H](C)C[C@H](N)C2)ccc2c(=O)c(C(=O)O)cn(C3CC3)c12` [NEMONOXACIN], the Activity was found to be 17% in data set [1], 0% in data set [2], 17% in data set [4] and 17% in data set [9]. Also, the Ratio in data set [3] came to 24. In addition, the AUC in data set [5] is 32360 ng·h/mL; in data set [7], 7670 ng·h/mL. The same compound showed a half-life in [6] of 13 h. For the same compound, the MIC90 in data set [8] stood at 0.06 µg/mL (≈ 0.162 µM). Besides, the dose excreted in [10] was determined as 37.6%; in data set [11], 36.5%.
